Source: ChEMBL document CHEMBL4513216, “Probing the Open Global Health Chemical Diversity Library for Multistage-Active Starting Points for Next-Generation Antimalarials” (ACS Infect Dis, 2020)

Experiment: Toxicity liver stage against HepG2, at 10uM
Format: cell-based
Set-up: test concentration 10 uM, cell line HepG2-A16-CD81EGFP
Settings: human, HepG2-A16-CD81EGFP cells; read-out: INHIBITION
Summary of the method: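 Uninfected HepG2-A16-CD81EGFP cells, 3 × 10^3 per well, 1536-well, plated on prespotted compound at 10 μM final, parasite-free screening media added to match infected plates; puromycin 10 μM positive, DMSO 0.5% negative; run in parallel with 48 h PbLuc assay at 37 °C, 5% CO2; viability by CellTiter-Glo luminescence, normalized to controls.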

| Compound | cytotoxicity at 10 µM [%] |
| --- | --- |
| CCCc1nnc([C@H]2CCN(Cc3ncc[nH]3)C2)o1 | -1.63 |
| COCCCN(Cc1cc(O)nc2ccccc12)C(=O)NC(C)C | 0.829 |
| Cc1cc(C)n(Cc2ccc(-c3noc(C(=O)NCCCO)n3)cc2)n1 | -1.49 |
| COC[C@]12COC[C@H]1CN(S(=O)(=O)c1cccnc1)C2 | -0.975 |
| CCN1C(=O)CC(c2cnn(C)c2)C12CCN(C(=O)C1CC=CC1)CC2 (stereo not given) | 5.13 |
| CC(C)N1c2sc(-c3ccccc3)nc2CC1C(=O)NCCCO (stereo not given) | 7.8 |
| O=C(C1CC1)N1CC[C@H]2C(=O)N(c3ccsc3)CCO[C@H]2C1 | 9.85 |
| Cc1nc(COCc2cnc3n2CCN(C(=O)C2CC2)C3C)cs1 (stereo not given) | 11.4 |
| Cc1nnc(N2CCCC3(CN(c4cccc(F)c4)CCO3)C2)o1 (stereo not given) | 0.777 |
| COc1cccc(CN2CCCCCC2c2cccs2)c1O (stereo not given) | 11.4 |
| Cc1ccccc1OCn1ccc(C(=O)NCCN2CCOCC2)n1 | 8.02 |
| O=C(COc1ccc2c(c1)CCC2)NCc1ccco1 | 2.98 |
| CS(=O)(=O)N1CCN(C(=O)c2cc(-c3cccs3)cs2)CC1 | 1.8 |
| Cc1cc(C(F)(F)F)nn1CC(C)C(=O)Nc1ccncc1 (stereo not given) | -2.13 |
| O=C(O)c1ccccc1-c1ccc(CN2CCC(CO)C2)cn1 (stereo not given) | -1.79 |
| CS(=O)(=O)N1CCC(Cc2cnc(Br)cn2)CC1 | 13.4 |
| O=C(CC1CCN(CCc2ccccc2)CC1)N1CCCOCC1 | -2.38 |
| CC(=O)Nc1cc(F)c(S(=O)(=O)N(C)CC2CCC2)c(F)c1 | -54.4 |
| CC(OCC1CC1)C(=O)N1CCCN(c2nc3ccccc3[nH]2)CC1 (stereo not given) | -0.657 |
| CC(C)OCCN1CCC(Nc2nccnc2C#N)CC1 | 2.72 |
| COC(=O)c1ccc(Cn2cccc(C(F)(F)F)c2=O)c(OC)c1 | 8.55 |
| CCN(C)S(=O)(=O)c1ccc(Cl)cc1C#N | -36.9 |

| Compound | cytotoxicity at 10 µM [%] |
| --- | --- |
| O=C1CC(N(C(=O)c2ccc(-n3cccc3)cc2)C2CC2)C(=O)N1 (stereo not given) | -1.67 |
| CC(CNC(=O)N1CCN(Cc2ccon2)CC1)Cc1cccs1 (stereo not given) | -1.26 |
| Cc1nnc(CN(C)S(=O)(=O)c2ccc(Br)cc2Cl)n1C | 12.6 |
| COc1cccc(OCC(=O)N(C)c2cccnc2N(C)C)c1 | 0.102 |
| CN(Cc1ccncc1)c1cncc(Br)c1 | 2.71 |
| Cc1cc(C(=O)NCC(=O)N2CCOCC2)nn1C(C)(C)C | -3.44 |
| CC(Sc1nnc(C2CC2)n1CC(N)=O)c1ccc(Cl)cc1 (stereo not given) | 7.72 |
| CCC(=O)NCC(=O)NCc1cc(Br)ccc1OC(F)F | 17.5 |
| Cc1nn(C)c(C)c1NC(=O)CN1CCc2c(nc(C3CC3)n2C)C1 | -5.31 |
| CCOc1nnc(CN(C)C2CCCN(c3cccnn3)C2)s1 (stereo not given) | -17.3 |
| CO[C@@H]1CO[C@@]2(CCCN(C(=O)N3CCCC3)C2)C1 | -98.6 |
| COC[C@@H]1CCC[C@@]12CN(C(=O)C1CCOCC1)CCO2 | -111 |
| COCC1CN(C(=O)Cc2ccc(F)cc2)Cc2ccnn2C1 (stereo not given) | -73.9 |
| Cn1cccc1C(=O)N1CCC2(CC1)CN(c1ccccc1)C(=O)CO2 | -79.1 |
| CN(C)[C@@H]1CCN(C(=O)c2ccccn2)[C@H]1Cc1ccncc1 | -63.6 |
| COc1cccc(C(=O)N2CCOC3(CCCN(C(C)=O)C3)C2)c1 (stereo not given) | -68.6 |
| O=C(c1cnccn1)N1CCc2ncnc(C3CCOC3)c2CC1 (stereo not given) | -81.9 |
| O=C(NCC1CC1)c1c2c(N3CCCC3)ncnc2n2ccccc12 | -61.1 |
| CCOCC1CC2(CCN(C(=O)c3ncccn3)CC2)CO1 (stereo not given) | 4.93 |
| O=C(NCc1nncn1C1CCCCC1)C1CNCCO1 (stereo not given) | -2.08 |
| Fc1cccc(-n2cc(CN3CCCCC3CCn3ccnc3)cn2)c1 (stereo not given) | -8.55 |
| c1cncc(CNc2ncnc3c2CCN(Cc2ccsc2)CC3)c1 | 7.91 |

| Compound | cytotoxicity at 10 µM [%] |
| --- | --- |
| Cc1cc(C(=O)N2C[C@H](CO)C[C@H](CN3CCOCC3)C2)nc(C)n1 | 9.91 |
| CNc1nc(N2C[C@H](NC(=O)CCOC)[C@@H](C3CC3)C2)nc2c1CCC2 | 9.62 |
| Cc1nnc(SCCCNC(=O)c2ccc3c(c2)OCO3)s1 | 8.8 |
| CCOc1cc(CNCc2ncc[nH]2)c(Cl)cc1OC(C)C | 5.45 |
| COc1coc(CN2CCCC3(CCC(=O)N(CC4CC4)C3)C2)cc1=O (stereo not given) | -34.4 |
| Cc1ncccc1OC1(C(=O)NCCc2ccccn2)CCNCC1 | 1.83 |
| O=C(c1ccc(F)c(F)c1)N1CCC(Cn2cc(CO)nn2)CC1 | 5.95 |
| CCc1cc(NCCNc2ccncc2C)n2nc(C)c(C)c2n1 | 3.29 |
| CC(C(=O)O)N1CCc2onc(-c3ccc4c(c3)OCO4)c2C1 (stereo not given) | -6.46 |
| COc1ccc(CN2CCSCC2)c(OC)c1 | 7.94 |
| OCCCc1nncn1-c1cccc(C(F)(F)F)c1 | 6.74 |
| Cc1cc(CC(C)NC2CCN(CC(C)C)CC2)[nH]n1 (stereo not given) | -8.32 |
| CCCN1CCCn2nc(CNC(=O)C3CCOC3)cc2C1 (stereo not given) | 0.237 |
| CCc1nccn1CCC(=O)N1CC[C@@H](c2ccc(F)cc2)[C@H](O)C1 | -7.79 |
| O=C(CC1CCCC1)N1CCC2(CC1)[C@H](O)C[C@@H]2O | 2.3 |
| CCc1nc2c(c(NCc3nc(-c4cccnc4)no3)n1)CCNCC2 | 5.85 |
| CN(C)c1ccccc1C(=O)N1CCCC(c2cccc(C(=O)O)c2)C1 (stereo not given) | -6.11 |
| CC(C)OCCCNC(=O)C1CCC(=O)N(C2CCCC2)C1 (stereo not given) | -5.92 |
| Cc1ncc(C(=O)N2C[C@H](CO)C[C@H](CN3CCOCC3)C2)c(=O)[nH]1 | -10.4 |
| CCN(CC)C(=O)[C@@H]1C[C@@H](N)CN1c1nc(N2CCCC2)nc(C)c1C | -6.9 |
| CC(Cc1ccccn1)N(C)C(=O)c1ncc[nH]1 (stereo not given) | 3.04 |
| c1coc(-c2nc(CNC3CCC4(CCNCC4)CC3)no2)c1 | -15.8 |

| Compound | cytotoxicity at 10 µM [%] |
| --- | --- |
| CC(O)CN1CC2(CCC1=O)CCN(Cc1cc(F)ccc1Cl)CC2 (stereo not given) | 6.89 |
| COc1ccc(Cl)cc1S(=O)(=O)N(C)CC(=O)Nc1cccnc1 | 0.192 |
| COc1ccc(Cl)cc1S(=O)(=O)N(C)CC(=O)Nc1ccccc1 | -2.76 |
| Cc1nc(CCN(C)C(=O)CN2CCCCCC2)no1 | 5.33 |
| COc1cccc(-n2cc(CN(C)C(=O)c3cnc(O)cn3)cn2)c1 | -14.7 |
| Cc1cccc(-c2nc(C)nn2CC(=O)NC(C)C2CC2)c1 (stereo not given) | -0.502 |
| CCc1nccn1C1CCCN(C(=O)c2ccc(-n3ccnc3)cc2)C1 (stereo not given) | -10.8 |
| CC1CCCN(Cc2ccc(OCc3nccn3C)cc2)C1 (stereo not given) | -11.8 |
| Cc1cccc(CNC(=O)CCc2c(C)nc3cc(O)nn3c2C)n1 | -4.03 |
| Cc1cc(CN2CCC(N(C)Cc3noc(C4CC4)n3)C2)no1 (stereo not given) | 5.35 |
| Cc1csc(CNC(=O)N2CCN(Cc3ccco3)CC2)n1 | 0.702 |
| Cc1nccc(-c2cccc(NCC(=O)N3CCOCC3)c2)n1 | -0.269 |
| CN(Cc1cccc(O)c1)C(=O)Nc1cccnc1N1CCCC1 | -0.565 |
| O=C1COc2cc(C(=O)NS(=O)(=O)c3ccc(F)cc3F)ccc2N1 | -6.21 |
| COc1ncccc1C(=O)NC1CCOc2ccccc21 (stereo not given) | -6.25 |
| Cc1ccc(CNCC2CNc3cc(C)nn3C2)cn1 (stereo not given) | -7.07 |
| Cc1ccc(NC2CCN(C(=O)CCOCC(F)(F)F)CC2)nn1 | -2.78 |
| CN1CCCN(C(=O)NCCOc2ccc3c(c2)OCO3)CC1 | -17.5 |
| CC(=O)N1CCN(CC(C)(O)c2cccc(C(F)(F)F)c2)CC1 (stereo not given) | -14.6 |
| COc1ccccc1CC(=O)NS(C)(=O)=O | -7.31 |
| O=C(O)c1cc(NS(=O)(=O)c2cccc(Cl)c2F)ccc1Cl | -4.92 |
| CCn1nc2c(cc1=O)CN(Cc1nc(CCOC)no1)CC2 | -9.24 |

| Compound | cytotoxicity at 10 µM [%] |
| --- | --- |
| COc1cc(CNCc2c(C(C)C)nn(C)c2N(C)C)ccn1 | 0.504 |
| Cn1nc2c(cc1=O)CN(Cc1nnc(C3CC3)o1)CC2 | 4.28 |
| CCc1ccc(NC(=O)N2Cc3c(CN(C)C)nn(C)c3C2)cc1 | 5.62 |
| COc1cc(N2CCc3ncnc(-c4ccncc4)c3CC2)ncn1 | 9.85 |
| Cn1cc(C2CC(=O)NC23CCN(C(=O)c2cccnc2)CC3)cn1 (stereo not given) | -79.7 |
| FC1(F)CCNCC12CCN(c1cccnc1)C2 (stereo not given) | 5.8 |
| COc1cc2cc(C)c(SCCN3CCCC3)nc2cc1OC | -7.48 |
| CN(C)S(=O)(=O)N1CC[C@H]2OCC[C@@]2(COc2cccnc2)C1 | 11.2 |
| CCOCC1CN(C(=O)Cc2ccsc2)Cc2ccnn2C1 (stereo not given) | -71.4 |
| CCOCC1CN(Cc2ccc(OC)cc2)Cc2nn(CC3CC3)cc21 (stereo not given) | 18 |
| O=C(CC1CC1)NCc1cn2c(n1)CN(Cc1cccnc1)CC2 | -78 |
| Cc1ncsc1CN1C[C@@H]2COC[C@]2(C(=O)NCc2ccccn2)C1 | -108 |
| COCC(=O)NC1CC2(CCN(CCO)CC2)c2ccccc21 (stereo not given) | -109 |
| Cc1ccc(CN2CC[C@H]3C(=O)N(Cc4cccnc4)CCO[C@H]3C2)o1 | -88.7 |
| O=C1NC2(CCNCC2)CC1c1ccncc1 (stereo not given) | -60.7 |
| CN(C)[C@@H]1CCN(C(=O)c2ccco2)[C@H]1Cc1cnn(C)c1 | -81.9 |
| CN(C)[C@@H]1CCN(S(=O)(=O)c2cn(C)cn2)[C@H]1Cc1cccnc1 | 9.79 |
| CCCS(=O)(=O)N1CCc2c(COCC)cncc2C1 | 8.76 |
| c1ccc(CCNCC2Cn3nncc3CO2)cc1 (stereo not given) | 7.61 |
| O=C([C@H]1CCCO1)N1CC[C@H](O)[C@@H]1Cc1ccncc1 | 6.38 |
| CNC(=O)[C@H]1C[C@H]2OCC[C@H]2N(Cc2ccc(F)cc2)C1 | 3.42 |
| O=C(NC1CC1)C1[C@H]2CN(Cc3ccc(-c4cc[nH]n4)s3)C[C@@H]12 (stereo not given in full) | 6.27 |
